Measured values from ChEMBL document CHEMBL1121409, “Mechanism of decomposition of N-hydroxyacetaminophen, a postulated toxic metabolite of acetaminophen” (J Med Chem, 1980).

What was measured:
Type in all cases: ADME
[1] = The compound was tested for half life in presence of salicylate as additive (20 mM)
Method in brief: (§1)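 N-hydroxyacetaminophen at 1.5 mM initial, incubated at 37 °C in 0.2 M sodium phosphate pH 7.6, with each additive (20 mM) present before adding substrate. Aliquots were quenched in cold acetic acid (final pH ~3), or mixed with 10% FeCl3 in 0.9 M HCl and read at 540 nm. Remaining substrate was tracked by HPLC peak height (system A) or by the ferric assay. First-order disappearance gave the half-life.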

[2] = The compound was tested for half life in presence of thiosulphate as additive (20 mM); method in brief: as §1
[3] = The compound was tested for half life in presence of N-acetyl cysteine as additive (20 mM); method in brief: as §1
[4] = The compound was tested for half life in presence of acetaminophen as additive (20 mM); method in brief: as §1
[5] = The compound was tested for half life in presence of ascorbic acid as additive (20 mM); method in brief: as §1
[6] = The compound was tested for half life in presence of aspirin as additive (20 mM); method in brief: as §1
[7] = The compound was tested for half life in presence of control; method in brief: as §1
[8] = The compound was tested for half life in presence of cystamine as additive (20 mM); method in brief: as §1
[9] = The compound was tested for half life in presence of cysteamine as additive (20 mM); method in brief: as §1
[10] = The compound was tested for half life in presence of cysteine as additive (20 mM); method in brief: as §1
[11] = The compound was tested for half life in presence of dithionite as additive (20 mM); method in brief: as §1
[12] = The compound was tested for half life in presence of ethanol as additive (20 mM); method in brief: as §1
[13] = The compound was tested for half life in presence of glycine as additive (20 mM); method in brief: as §1
[14] = The compound was tested for half life in presence of lysine as additive (20 mM); method in brief: as §1
[15] = The compound was tested for half life in presence of methionine as additive (20 mM); method in brief: as §1
[16] = The compound was tested for half life in presence of phenol as additive (20 mM); method in brief: as §1
[17] = The compound was tested for half life in presence of pyrogallol as additive (20 mM); method in brief: as §1
[18] = The compound was tested for half life in presence of p-Nitrosophenol as additive (20 mM); method in brief: as §1

SMILES: CC(=O)N(O)c1ccc(O)cc1
- half-life [1]: 6.5 min
- half-life [2]: 31 min
- half-life [3]: 68 min
- half-life [4]: 33 min
- half-life [5]: 76 min
- half-life [6]: 6.4 min
- half-life [7]: 9.4 min
- half-life [8]: 43 min
- half-life [9]: 72 min
- half-life [10]: 78 min
- half-life [11]: 24 min
- half-life [12]: 6.7 min
- half-life [13]: 24 min
- half-life [14]: 23 min
- half-life [15]: 31 min
- half-life [16]: 14 min
- half-life [17]: 60 min
- half-life [18]: 17 min
